Rows were chosen to be rich in hits. Some 4% of all compounds tested hit in one or more screens of this group.
Cl transport mod = KCC2 cotransporter modulators, thallium flux, primary screen, cell-based, HEK293 KCC2, FluoZin-2 fluorescence, MLSMR; KCC2 cells, thallium flux FluoZin-2 fluorescence; B-score of Tl+ flux slope (higher = more flux/activation; lower = inhibition) at 10 µM; 190,000 compounds, 2.2% hits; AID 1456, 2008;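 active = thallium flux slope and its plate-corrected score both differing from the plate sample mean at a set confidence after two filtering rounds, in either direction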;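 note: slope of fluorescence scaled to starting intensity during 10 to 20 s after thallium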
Target sequence (Q9H2X9 whole entry, looked up): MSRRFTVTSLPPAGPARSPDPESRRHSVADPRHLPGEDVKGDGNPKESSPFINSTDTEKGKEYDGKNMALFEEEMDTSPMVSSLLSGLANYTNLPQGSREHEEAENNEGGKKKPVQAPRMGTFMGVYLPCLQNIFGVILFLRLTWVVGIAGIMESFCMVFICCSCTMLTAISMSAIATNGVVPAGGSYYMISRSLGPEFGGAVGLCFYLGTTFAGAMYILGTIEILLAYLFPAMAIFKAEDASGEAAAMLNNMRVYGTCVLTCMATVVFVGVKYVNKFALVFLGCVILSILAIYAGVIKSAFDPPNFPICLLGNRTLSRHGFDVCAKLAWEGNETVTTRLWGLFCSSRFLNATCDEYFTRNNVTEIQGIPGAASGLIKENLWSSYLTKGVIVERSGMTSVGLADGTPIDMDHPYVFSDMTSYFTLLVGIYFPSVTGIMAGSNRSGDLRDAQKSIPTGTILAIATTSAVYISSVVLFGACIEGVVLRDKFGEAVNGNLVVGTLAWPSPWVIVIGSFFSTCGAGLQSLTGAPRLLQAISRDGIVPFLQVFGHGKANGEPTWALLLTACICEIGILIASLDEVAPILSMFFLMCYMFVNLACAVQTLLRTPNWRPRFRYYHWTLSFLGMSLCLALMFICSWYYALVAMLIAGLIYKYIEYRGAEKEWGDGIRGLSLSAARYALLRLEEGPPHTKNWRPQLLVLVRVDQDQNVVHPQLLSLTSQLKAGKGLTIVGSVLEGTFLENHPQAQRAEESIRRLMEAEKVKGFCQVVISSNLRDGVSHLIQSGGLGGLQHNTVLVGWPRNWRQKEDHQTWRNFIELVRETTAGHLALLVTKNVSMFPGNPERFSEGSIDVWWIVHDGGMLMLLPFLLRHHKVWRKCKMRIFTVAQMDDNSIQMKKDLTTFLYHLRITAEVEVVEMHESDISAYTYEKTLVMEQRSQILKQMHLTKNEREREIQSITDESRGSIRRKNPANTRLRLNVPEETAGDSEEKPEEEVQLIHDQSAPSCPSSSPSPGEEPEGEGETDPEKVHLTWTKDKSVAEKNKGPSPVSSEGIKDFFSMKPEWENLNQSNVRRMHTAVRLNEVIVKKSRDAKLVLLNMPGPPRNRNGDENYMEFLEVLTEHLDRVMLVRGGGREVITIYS
WT yeast gro inh = growth inhibition of WT strain, primary screen, mitochondrial fusion inhibitor project, WT and mutant strains, chemical genetic | mitochondrial fusion phenotypic screen | inhibition, % at 10 µM | 190,000 compounds, 2.1% hits; in the data active = inhibition above about 58%; tested in S. cerevisiae
MT stabilizer = microtubule stabilizers in HeLa cells, primary screen, imaging, high-content imaging | HeLa tubulin immunostaining HCS, 24 h; share of cells brighter than vehicle mean+2SD | AID 2205, 2009 | 200,000 compounds, 0.83% hits | % tubulin-high responders, % at 10 µM;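 active = plate Z-score above 3 for both tubulin-high and condensed-nucleus cell shares, with cell loss under 80%, at 10 µM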;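 note: anti alpha tubulin signal scored within the nucleus-defined area of each cell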
bCat nuc transl = modulators of beta-catenin nuclear translocation, primary screen, imaging, HeLa cells, immunofluorescence, high-content | nuclear translocation activity, % at 5 µM | AID 1665, 2009 | 190,000 compounds, 0.3% hits;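 active = nuclear translocation activity above 50% at 5 µM, with a well cell count of 50 or more; inconclusive = wells under 50 cells across six images, flagged as toxic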;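 note: per-cell ratio of nuclear to cytoplasmic median beta-catenin stain intensity; plate controls were DMSO negative control for no effect and GSK-3 inhibitor IX positive control for full effect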
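Test system: human HeLa cell line; Doses: 5 µM primary, 0.02–20 µM confirmation; Incubation: 24 h compound exposure, 37°C; Detection: beta-catenin immunofluorescence imaging with DAPI; Read-out: beta-catenin nuclear/cytoplasmic ratio, % activation.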
Pf gametocyte = late stage P. falciparum gametocyte viability inhibitors, primary screen, ATP luminescence, HTS | 150,000 compounds, 0.065% hits | P. falciparum stage V gametocytes, 24 h | AID 743093, 2013 | inhibition, % at 10.9 µM;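 active = inhibition above the mean plus 3 SD of compounds within the control limits, set per campaign, cut at about 38% in these data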;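 note: 0% = DMSO wells and 100% = medium only without gametocytes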
KCC2 sec1 = KCC2 modulators in sodium-free buffer, confirmation, cell-based, HEK293 KCC2, thallium flux, secondary assay | shares compounds with Cl transport mod | FluoZin2 fluorescence; stronger effect = higher value | normalised thallium flux (F/F0 slope) at 10 µM | 3,700 compounds, 15% hits | AID 1713, 2009;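 active = thallium flux slope above the same plate's solvent-only control mean plus 3 SD; inconclusive = the two replicate wells disagree; inactive = no significant difference from solvent-only control wells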
KCC2 bumet counter = thallium flux persisting under bumetanide in KCC2 cells, confirmation, counter-screen for KCC2 modulator project, cell-based, HEK293 KCC2, FluoZin2, secondary assay 3. 3,700 compounds, 49% hits. shares compounds with Cl transport mod. HEK293-KCC2 + bumetanide/ouabain; stronger effect = higher value. AID 1714, 2009. normalized thallium flux at 10 µM;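 active = thallium entry rate above the same plate's blocked-transporter control wells by more than 3 SD; inconclusive = the two repeat wells disagree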;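 note: raw slope of fluorescence over initial fluorescence between 10 and 20 s after thallium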
KCC2 sec2 = KCC2 modulators without ouabain present, confirmation, cell-based, HEK293 KCC2, thallium flux, FluoZin2, secondary assay 2 | shares compounds with Cl transport mod | thallium flux FluoZin2 fluorescence; actives lie on both sides; F/F0 rise rate, 10–20 s post-thallium | normalized thallium flux at 10 µM | 3,700 compounds, 23% hits;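 active = thallium flux slope more than 3 SD above or below the plate's solvent-only control mean, mostly below; inconclusive = the two repeat wells disagreed; inactive = no significant shift from solvent-only controls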;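 note: raw slope with 0.1% DMSO as baseline and bumetanide as block control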
HEK293 Tl flux = thallium flux modulation in parental HEK cells, confirmation, counter-screen for KCC2 modulator project, cell-based, counterscreen 1; thallium flux rate (normalised fluorescence) at 10 µM; 3,700 compounds, 46% hits; shares compounds with Cl transport mod; AID 1716, 2009; HEK293 parental cells, thallium flux FluoZin2, ouabain; baseline-ratio fluorescence slope, 10–20 s after thallium;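 active = thallium flux rate significantly above the same plate's solvent-only control wells, beyond their mean plus 3 SD; inconclusive = the two replicate wells gave conflicting results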
KCC2 retest ouab = KCC2 inhibitors and activators, ouabain retest, confirmation, HEK-KCC2 cells; shares compounds with Cl transport mod; 3,700 compounds, 48% hits; HEK293-KCC2, thallium flux FluoZin2 fluorescence; bidirectional: low = inhibitor, high = activator; raw Tl+ flux slope (below DMSO = inhibition, above = activation) at 10 µM;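 active = thallium flux slope beyond 3 SD from same-plate DMSO control mean in most replicates, usually higher, sometimes lower; inconclusive = repeat tests gave conflicting results; inactive = no significant difference from controls in most replicates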;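 note: slope of initial-normalized fluorescence between seconds 10 and 20 after thallium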
HEK293 Tl flux2 = native HEK Tl+ uptake effects, second counter-screen – HEK cells, counterscreen 2, counter-screen for KCC2 modulator project, confirmation; shares compounds with Cl transport mod; HEK293 parental, thallium flux FluoZin-2 fluorescence slope; thallium flux slope at 10 µM; 3,700 compounds, 33% hits;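 active = thallium flux slope above the same plate's solvent-control mean plus 3 SD in both duplicate wells; inconclusive = duplicate wells that disagreed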;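 note: run without ouabain in cells lacking the KCC2 cotransporter; slope of fluorescence scaled to its starting value between 10 and 20 s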
Starred values were filed as active, the others as inactive; ? = inconclusive; / = no result shown.

SMILES	Cl transport mod	WT yeast gro inh	MT stabilizer	bCat nuc transl	Pf gametocyte	KCC2 sec1	KCC2 bumet counter	KCC2 sec2	HEK293 Tl flux	KCC2 retest ouab	HEK293 Tl flux2
COc1ccccc1OCCOCCOc1c(C)cc(C)cc1Br	-5.41*	26.1	1.6	-0.3	-5.2	0.015	0.00452	0.0282	0.00701	0.0153	0.0106
O=C(CSc1ncn[nH]1)Nc1ccc2c(c1)CCC2	0.821	-15.4	2.7	-1.0	-4.9	/	/	/	/	/	/
COCCNc1nc2nonc2nc1N(C)Cc1cccc2cnccc12	-3.14*	-12.9	1.2	-0.3	/	0.00662	0.00486	0.0278	0.00791	?	0.0115
Cc1nc2c3ccccc3[nH]c(=O)n2n1	-0.29	1.1	2.2	-2.1	0.3	/	/	/	/	/	/
Cc1ccc(C(=O)CC2(O)C(=O)N(C)c3ccc(Br)cc32)c(C)c1 (stereo not given)	-3.63*	5.8	8.3	-1.2	/	0.00858	?	0.0311	0.00897*	0.022	0.0101
Cn1nnnc1Sc1ncnc2scc(-c3cc4ccccc4o3)c12	/	/	/	/	-53.7	/	/	/	/	/	/
Cc1ccc2nc(N/N=C/c3ccccc3C#N)nc(-c3ccccc3)c2c1	/	14.5	2.5	-1.5	/	/	/	/	/	/	/
C/C(=N\NC(=S)Nc1ccccc1)C1Cc2ccccc2C(=O)O1 (stereo not given)	6.6*	/	/	0.0	-5.0	0.00705	0.0105*	0.0327	0.0113*	0.0225	0.0126*
O=C(Cc1ccc(Cl)cc1)Nc1cccc(-c2nnc(-c3ccco3)o2)c1	0.689	-1.5	3.4	/	-47.7	/	/	/	/	/	/
CC(=O)Nc1ccc(S(=O)(=O)NCCNS(=O)(=O)c2ccc(NC(C)=O)cc2)cc1	/	/	/	/	16.8	/	/	/	/	/	/
O=C(NC(=S)Nc1nc(-c2ccccc2)cs1)c1ccco1	16.5*	4.6	3.2	-3.9	24.9	?	0.0451*	0.0301	0.0198*	0.0318*	0.0118*
S=C(Nc1ccccc1)Nc1ccccc1-n1cccc1	8.47*	/	/	-0.2	-18.1	0.0138*	0.0501*	0.0387	0.0174*	?	0.0159*
O=C(CSc1ncnc2c1oc1ccccc12)NC1CCCCC1	-3.75*	1.6	4.4	-6.4	/	0.00951	0.00571	?	0.00672	0.0203*	0.0107
COc1ccc(NC(=O)N2CCN(c3ccc([N+](=O)[O-])cc3)CC2)cc1	0.458	-1.6	2.0	-1.7	-15.5	/	/	/	/	/	/
COc1ccc(Cl)cc1C(=O)CSc1nc(N)cc(N)n1	-8.65*	-7.0	3.7	-2.7	-4.3	0.00754	0.00573	0.0294	0.00645	0.0274	0.01
O=C(Nc1ccn(-c2ccccc2)n1)c1ccc(S(=O)(=O)N2CCCCCC2)cc1	/	21.5	3.7	-9.2	/	?	0.00411	0.0291	0.0072	0.016*	0.0108
NNC(=O)Cn1c(-c2nonc2N)nc2ccccc21	0.784	-7.0	3.4	-3.0	/	/	/	/	/	/	/
Cn1cc(Br)c(-c2cccc(NC(=O)CCC(=O)O)c2)n1	0.668	/	/	0.5	-6.2	/	/	/	/	/	/
Cc1cc(C(=O)C[N+]2(C)CCOCC2)c(C)n1-c1ccc(Br)cc1	0.964	18.9	1.9	-0.3	-7.7	/	/	/	/	/	/
COC(=O)COc1c(Cl)cc(Cl)c2ccc(C)nc12	6.21*	3.5	2.6	-3.1	-1.1	0.0157	0.0107*	0.0304	0.0109*	0.0193	0.014*
COc1ccc(OC)c(C2=NOC(C(=O)NCCN3CCOCC3)C2)c1 (stereo not given)	/	14.7	1.7	-0.8	/	/	/	/	/	/	/
O=C1COc2ccc(C(=O)CSc3nc4ccccc4c(=O)n3-c3ccc(Cl)c(Cl)c3)cc2N1	2.48*	-2.0	7.0	2.7	-0.4	?	0.0188*	0.0327	0.0102*	0.0227	?
CC(=O)C(C)Oc1cc(C)cc2oc(=O)c(C)c(C)c12 (stereo not given)	0.274	2.5	5.6	2.0	14.4	/	/	/	/	/	/
Cc1ccc(C#CC[N+]2(C)CCCCC2)cc1	0.821	/	/	1.6	2.4	/	/	/	/	/	/
O=C(NCc1ccccn1)C(=O)Nc1nc(C23CC4CC(CC(C4)C2)C3)cs1	16.2*	71.5*	3.1	-0.4	6.5	0.0117	0.0145*	0.0341	0.0262*	0.0258*	0.0146*
CC(Oc1ccccc1F)C(=O)NNC(=O)c1cc2ccccc2o1 (stereo not given)	/	-0.8	6.1	0.3	-7.2	0.00716	0.0282*	0.0342	0.0217*	0.0305*	0.0161*
O=C(CSc1ncccc1-c1nc2ccccc2[nH]1)N1CCN(c2ccccc2F)CC1	-3.98*	6.4	2.1	-0.9	5.3	0.00601	0.00502	0.0251*	0.0072	?	0.00985
O=C(CSc1nnc(-c2ccco2)n1Cc1ccccc1)c1ccc(F)cc1	-6.14*	34.3	4.7	-3.3	/	0.00592	?	0.0214*	0.00545*	0.0124*	?
O=C(NCCc1ccc(Cl)cc1)C1CCN(S(=O)(=O)N2CCCC2)CC1	-6.7*	4.9	3.6	-3.1	/	0.00681	0.00466	0.028	0.00785	0.0188	0.0106
Cc1occc1-c1nnc(SCC(=O)c2ccc(F)cc2)n1Cc1ccco1	-3.02*	1.6	1.4	/	14.6	0.00575	?	0.0229*	0.00548*	0.0113*	0.00926

Compound activity: PubChem BioAssay, several laboratories
